Format in all cases: functional
The subject of assay [1] is Enterobacter cloacae. Nature of the assay: Antibacterial activity against Enterobacter cloacae by CLSI M7-A7 agar dilution method. (In agar dilution, organisms are placed on agar that contains the substance at set levels.)
For assay [2], the system named is Serratia marcescens. Nature of the assay: Antibacterial activity against Serratia marcescens ATCC 8100 by CLSI M7-A7 agar dilution method. In a few lines:
(§1)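 Agar dilution on Mueller-Hinton agar with test substance at 0.25 to 32 μg/ml in twofold steps. Spots of about 10^4 CFU applied with a multipoint inoculator.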

Assay [3] concerns Klebsiella pneumoniae. Put plainly: Antibacterial activity against Klebsiella pneumoniae CCUG45421 by CLSI M7-A7 agar dilution method. An outline of the steps: as §1
Assay [4] relates to Enterobacter cloacae. Put plainly: Antibacterial activity against Enterobacter cloacae ATCC 23355 by CLSI M7-A7 agar dilution method.
The subject of assay [5] is Escherichia coli. Put plainly: Antibacterial activity against Escherichia coli SC 9253 by CLSI M7-A7 agar dilution method. An outline of the steps: as §1
Assay [6] relates to Escherichia coli. Put plainly: Antibacterial activity against Escherichia coli IH3080 by CLSI M7-A7 agar dilution method.
Assay [7] concerns Escherichia coli. Put plainly: Antibacterial activity against Escherichia coli ATCC […] by CLSI M7-A7 agar dilution method.
In assay [8] the test system is Klebsiella oxytoca. Nature of the assay: Antibacterial activity against Klebsiella oxytoca CCUG51683 by CLSI M7-A7 agar dilution method. In a few lines:
as §1

Assay [9] relates to Escherichia coli. Nature of the assay: Antibacterial activity against Escherichia coli by CLSI M7-A7 agar dilution method. An outline of the steps:
as §1

In assay [10] the test system is Pseudomonas aeruginosa. Nature of the assay: Antibacterial activity against Pseudomonas aeruginosa ATCC 27853 by CLSI M7-A7 agar dilution method. An outline of the steps: as §1
Assay [11] relates to Enterobacter cloacae. Nature of the assay: Antibacterial activity against Enterobacter cloacae CCUG52947 by CLSI M7-A7 agar dilution method.
The test system of assay [12] is Escherichia coli. Nature of the assay: Antibacterial activity against Escherichia coli IH3080 assessed as growth inhibition at 10 ug after 18 hrs by […].
In assay [13] the test system is Klebsiella pneumoniae. Put plainly: Antibacterial activity against Klebsiella pneumoniae by CLSI M7-A7 agar dilution method. An outline of the steps: as §1
Assay [14] relates to Acinetobacter baumannii. Nature of the assay: Antibacterial activity against Acinetobacter baumannii ATCC 19606 by CLSI M7-A7 agar dilution method.
The subject of assay [15] is Escherichia coli. Put plainly: Antibacterial activity against Escherichia coli IH3080 assessed as growth inhibition at 10 ug after 18 hrs by […] in presence of 1 ug/ml rifampin.
In assay [16] the test system is Staphylococcus aureus. Nature of the assay: Antibacterial activity against Staphylococcus aureus ATCC 25923 by CLSI M7-A7 agar dilution method. In a few lines:
as §1

For assay [17], the system named is Acinetobacter baumannii. Nature of the assay: Antibacterial activity against Acinetobacter baumannii by CLSI M7-A7 agar dilution method.
For assay [18], the system named is Candida albicans. Nature of the assay: Antibacterial activity against Candida albicans ATCC 28366 by CLSI M7-A7 agar dilution method.
The subject of assay [19] is Escherichia coli. Nature of the assay: Antibacterial activity against Escherichia coli SC 9252 by CLSI M7-A7 agar dilution method.
The subject of assay [20] is Klebsiella oxytoca. Put plainly: Antibacterial activity against Klebsiella oxytoca ATCC 13182 by CLSI M7-A7 agar dilution method. In a few lines:
as §1

In assay [21] the test system is Citrobacter freundii. Put plainly: Antibacterial activity against Citrobacter freundii ATCC 8090 by CLSI M7-A7 agar dilution method.
Assay [22] deals with Pseudomonas aeruginosa. Put plainly: Antibacterial activity against Pseudomonas aeruginosa ATCC 27853by Etest method in presence of 1 ug/ml NAB739. In a few lines:
(§2)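 MICs of the antibiotic taken from E-strips on Mueller-Hinton agar, run both with and without peptide. […] Inoculum was prepared per the strip manufacturer, matching CLSI M2-A9.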

For assay [23], the system named is Acinetobacter baumannii. Put plainly: Antibacterial activity against Acinetobacter baumannii F264 by Etest method in presence of 1 ug/ml NAB739.
Assay [24] concerns Pseudomonas aeruginosa. Nature of the assay: Antibacterial activity against Pseudomonas aeruginosa ATCC 27853by Etest method in presence of 2 ug/ml NAB739.
Assay [25] concerns Pseudomonas aeruginosa. Put plainly: (§3) Antibacterial activity against Pseudomonas aeruginosa ATCC 27853by Etest method in presence of […] NAB739.
In assay [26] the test system is Acinetobacter baumannii. Put plainly: (§4) Antibacterial activity against Acinetobacter baumannii F264 by Etest method in presence of […] NAB739.
The subject of assay [27] is Acinetobacter baumannii. Put plainly: Antibacterial activity against Acinetobacter baumannii F264 by Etest method. In a few lines: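 E-strip MIC on Mueller-Hinton agar without added peptide; inoculum per manufacturer, matching CLSI M2-A9.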
For assay [28], the system named is Pseudomonas aeruginosa. Put plainly: Antibacterial activity against Pseudomonas aeruginosa ATCC 27853by Etest method in presence of 0.5 ug/ml NAB739. An outline of the steps: as §2
Assay [29] has as its system Acinetobacter baumannii. The description is as §4. This is another data set of the same source.
For assay [30], the system named is Pseudomonas aeruginosa. Nature of the assay: Antibacterial activity against Pseudomonas aeruginosa ATCC 27853by Etest method. In a few lines: as §2
The subject of assay [31] is Pseudomonas aeruginosa. The assay is described as §3. This is another data set of the same source.
Assay [32] has as its system Acinetobacter baumannii. Nature of the assay: (§5) Antibacterial activity against Acinetobacter baumannii ATCC 19606 by Etest method in presence of […] NAB739.
For assay [33], the system named is Acinetobacter baumannii. Nature of the assay: Antibacterial activity against Acinetobacter baumannii ATCC 19606 by Etest method in presence of 1 ug/ml NAB739.
The test system of assay [34] is Acinetobacter baumannii. The description is as §5. This is another data set of the same source.
Assay [35] deals with Acinetobacter baumannii. Nature of the assay: Antibacterial activity against Acinetobacter baumannii ATCC 19606 by Etest method.
In assay [36] the test system is Acinetobacter baumannii. Put plainly: Antibacterial activity against Acinetobacter baumannii ATCC 19606 by Etest method in presence of 0.5 ug/ml NAB739.
Assay [37] concerns Acinetobacter baumannii. Nature of the assay: Antibacterial activity against Acinetobacter baumannii ATCC 19606 by Etest method in presence of NAB739.
The test system of assay [38] is Acinetobacter baumannii. Nature of the assay: Antibacterial activity against Acinetobacter baumannii F264 by Etest method in presence of NAB739.
Assay [39] relates to Acinetobacter baumannii. Put plainly: Antibacterial activity against Acinetobacter baumannii F264 by Etest method in presence of 0.5 ug/ml NAB739.

In brackets after ≈: the same amount, converted by molar mass. Bridge positions count the residues as written; N and C are the ends. Square brackets hold non-standard residues; d marks the D form. Peptide text beside a SMILES is read from it. * marks the point of attachment. Octanoyl = CCCCCCCC(=O)*; Dab = NCC[C@H](N)C(=O)O; Abu = CC[C@H](N)C(=O)O A value given as a limit tells only on which side of the number the result lay.

By MIC is commonly meant the smallest concentration in the dilution series that meets the test's criterion for growth inhibition.

On to `CCCCCCCC(=O)N[C@H](C(=O)N[C@@H](CC)C(=O)N[C@H]1CCNC(=O)[C@H]([C@@H](C)O)NC(=O)[C@H](CCN)NC(=O)[C@H](CCN)NC(=O)[C@H](CC(C)C)NC(=O)[C@@H](Cc2ccccc2)NC(=O)[C@H](CCN)NC1=O)[C@@H](C)O` (Octanoyl-T[Abu][Dab][Dab][dF]L[Dab][Dab]T; lactam 3-C), for which the minimal inhibitory concentration (MIC) is above 32 µg/mL in assay [1]; above 32 µg/mL in assay [2]; above 32 µg/mL in assay [3]; 32 µg/mL (≈ 29.8 µM) in [4]; above 32 µg/mL in assay [5]; above 32 µg/mL in [6]. The MIC in assay [7] was above 32 µg/mL; in assay [8], 32 µg/mL (≈ 29.8 µM); in assay [9], above 16 µg/mL; in assay [10], above 32 µg/mL; in assay [11], above 32 µg/mL; in assay [13] it was above 32 µg/mL. Also, the minimal inhibitory concentration (MIC) was above 32 µg/mL in assay [14]; above 32 µg/mL in [16]; above 32 µg/mL in assay [17]; above 32 µg/mL in assay [18]; above 32 µg/mL in [19]; 32 µg/mL (≈ 29.8 µM) in assay [20]. In addition, the minimum inhibitory concentration (MIC) in assay [21] was 16 µg/mL (≈ 14.9 µM). Further, the results for the “inhibition zone (IZ)” value in assay [12] and in [15] were 32 mm2 and 194 mm2, respectively.
With `CC(=O)O[C@H]1C[C@@]2(C)[C@@H](C[C@@H](O)[C@H]3[C@@]4(C)CC[C@@H](O)[C@@H](C)[C@@H]4CC[C@@]32C)/C1=C(\CCC=C(C)C)C(=O)O` [FUSIDIC ACID], the minimal inhibitory concentration (MIC) in assay [22] is above 256 µg/mL; in assay [23] it was 1 µg/mL; in assay [24], 192 µg/mL; in assay [25] it was above 256 µg/mL; in [26] it was 32 µg/mL; in assay [27], above 256 µg/mL. In addition, the MIC was above 256 µg/mL in [28]; 12 µg/mL in assay [29]; above 256 µg/mL in assay [30]; above 256 µg/mL in assay [31]; 32 µg/mL in assay [32]; 1 µg/mL in assay [33]. The MIC was 12 µg/mL in assay [34], above 256 µg/mL in assay [35], 4 µg/mL in assay [36] and 3 µg/mL in assay [39]. Also, the “fractional inhibitory concentration index (FICI)” value in assay [37] and in assay [38] was “<=0.172” each time.
For the compound `C[C@@H](O)[C@H]1C(=O)N2C(C(=O)O)=C(S[C@@H]3CN[C@H](C(=O)N(C)C)C3)[C@H](C)[C@H]12` [MEROPENEM], the MIC is 0.25 µg/mL in assay [22]; 0.38 µg/mL in assay [23]; 0.25 µg/mL in [24]; 0.25 µg/mL in [25]; 32 µg/mL in assay [26]; above 32 µg/mL in assay [27]. In addition, the MIC in [28] came out at 0.25 µg/mL; in [29] it was 6 µg/mL; in assay [30], 0.25 µg/mL (≈ 0.652 µM); in assay [31], 0.25 µg/mL; in [32], 1 µg/mL; in assay [33], 0.125 µg/mL. Further, the MIC came out at 0.5 µg/mL in [34], 1 µg/mL (≈ 2.61 µM) in [35], 0.25 µg/mL in assay [36] and 1 µg/mL in assay [39]. The “fractional inhibitory concentration index (FICI)” value in assay [37] is recorded as 0.5; in [38], 0.281.
For `CN[C@H](CC(C)C)C(=O)N[C@H]1C(=O)N[C@@H](CC(N)=O)C(=O)N[C@H]2C(=O)N[C@H]3C(=O)N[C@H](C(=O)N[C@H](C(=O)O)c4cc(O)cc(O)c4-c4cc3ccc4O)[C@H](O)c3ccc(c(Cl)c3)Oc3cc2cc(c3O[C@@H]2O[C@H](CO)[C@@H](O)[C@H](O)[C@H]2O[C@H]2C[C@](C)(N)[C@H](O)[C@H](C)O2)Oc2ccc(cc2Cl)[C@H]1O` [VANCOMYCIN], the MIC in assay [22] was above 256 µg/mL; in assay [23] it was 1 µg/mL; in assay [24], above 256 µg/mL; in [25], above 256 µg/mL; in assay [26] it was 256 µg/mL; in assay [27], above 256 µg/mL. Further, the MIC in assay [28] was above 256 µg/mL; in assay [29], 16 µg/mL; in assay [30], above 256 µg/mL; in assay [31], above 256 µg/mL; in [32], 64 µg/mL; in assay [33] it was 1 µg/mL. Besides, the MIC was 8 µg/mL in assay [34], above 256 µg/mL in assay [35], 3 µg/mL in assay [36] and 3 µg/mL in assay [39]. Further, the “fractional inhibitory concentration index (FICI)” value in assay [37] is given as “<=0.156”; in assay [38], “<=0.188”.
With POLYMYXIN B, the minimal inhibitory concentration (MIC) in assay [1] was 0.5 µg/mL; in [2], above 32 µg/mL; in assay [3] it was 1 µg/mL; in [4] it was 0.5 µg/mL; in assay [5], above 32 µg/mL; in assay [6], 0.5 µg/mL. Moreover, the MIC in assay [7] was 1 µg/mL; in [8], 0.5 µg/mL; in assay [9] it was 0.25 µg/mL; in assay [10] it was 1 µg/mL; in [11] it was 1 µg/mL; in [13], 0.5 µg/mL. The MIC in [14] was 1 µg/mL; in [16], above 32 µg/mL; in assay [17] it was 0.5 µg/mL; in assay [18], above 32 µg/mL; in assay [19], above 32 µg/mL; in assay [20] it was 0.5 µg/mL. The compound also returned a minimum inhibitory concentration (MIC) in assay [21] of 1 µg/mL. The inhibition zone (IZ) came out at 120 mm2 in assay [12] and 125 mm2 in assay [15].

Source of the values: ChEMBL document CHEMBL1671867, “Novel polymyxin derivatives carrying only three positive charges are effective antibacterial agents” (Antimicrob Agents Chemother, 2008).
